Measured values from ChEMBL document CHEMBL4513216, “Probing the Open Global Health Chemical Diversity Library for Multistage-Active Starting Points for Next-Generation Antimalarials” (ACS Infect Dis, 2020).

Test: Toxicity liver stage against HepG2, at 10uM
Type: cell-based
Set-up: test concentration 10 uM, cell line HepG2-A16-CD81EGFP
Conditions: human, HepG2-A16-CD81EGFP cells; read-out: INHIBITION
Method in brief: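 Uninfected HepG2-A16-CD81EGFP cells, 3 × 10^3 per well, 1536-well, plated on prespotted compound at 10 μM final, parasite-free screening media added to match infected plates; puromycin 10 μM positive, DMSO 0.5% negative; run in parallel with 48 h PbLuc assay at 37 °C, 5% CO2; viability by CellTiter-Glo luminescence, normalized to controls.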

Row | Structure (SMILES) | cytotoxicity at 10 µM [%]
1 | COc1cccc(-c2n[nH]cc2C(=O)NC(C)CC(=O)O)c1 (stereo not given) | -8.91
2 | N#Cc1cnc2ccccc2c1N1CCNCC1 | -1.86
3 | CCn1ncc2c1C(COC)N(C(=O)c1ccc3c(c1)OCO3)CC2 (stereo not given) | 8.1
4 | Cc1ccccc1CN(CCO)Cc1ncc[nH]1 | -3.97
5 | c1ccc(O[C@H]2CO[C@@]3(CCN(Cc4ccc5c(c4)OCO5)C3)C2)nc1 | -76.4
6 | CCS(=O)(=O)N1CCC2(CC1)c1ncc(-c3cccnc3)n1CCN2C | -103
7 | CC(=O)NCCNC(=O)N(C)Cc1ccc2c(c1)OCCO2 | -1.59
8 | CC[C@H]1CN2CC[C@H]1C[C@@H]2CNC(=O)Nc1cccc(C(F)(F)F)c1 | 0.676
9 | CCc1cc(C(F)(F)F)n2nc(C3CCCN3C3CCSCC3)cc2n1 (stereo not given) | 3.81
10 | Cc1cc(NC(=O)Cc2ccc3c(c2)OCO3)n(C)n1 | 10.1
11 | O=C(c1ccc(-n2ccnc2)cc1)N1CCN(c2cnccn2)CC1 | -5.63
12 | O=C(Nc1cccc(F)c1)C1CCCN1c1nccs1 (stereo not given) | -4.72
13 | O=S(=O)(C1CC1)N1CCC2(COCc3cnc(-c4cccnc4)nc32)C1 (stereo not given) | -115
14 | Cc1cccc(-c2c[nH]c(C3CCCN3C(=O)C3CCOCC3)n2)c1 (stereo not given) | 1.92
15 | Cc1nc(CCC(=O)NCC(N)=O)cc(C2CCNCC2)n1 | -3.03
16 | Cc1n[nH]c(-c2ccc(NC(=O)C(C)N3CCN(C)CC3)cc2)n1 (stereo not given) | 6.03
17 | O=C(CN(CC(O)c1ccc(F)cc1)C1CC1)NC(C1CC1)C1CC1 (stereo not given) | 11.8
18 | CCn1nc(C)c(CNC(=O)C2COc3ccccc3C2)c1C (stereo not given) | 9.39
19 | CCn1c(C)cc(-c2csc(Cn3ccc(=O)[nH]c3=O)n2)c1C | 10.2
20 | CS(=O)(=O)c1nnc(NC(=O)CCc2cccc(Cl)c2)[nH]1 | -20.4
21 | Cc1oncc1C(=O)N1C[C@H](OCc2ccccn2)[C@H]2OCCC[C@H]21 | -0.385
22 | CNC(=O)C(C)CNC(=O)c1coc(COc2cccc(F)c2F)n1 (stereo not given) | 5.21

Row | Structure (SMILES) | cytotoxicity at 10 µM [%]
23 | Cc1n[nH]c(C)c1CN(C)C(C(=O)O)c1ccc2c(c1)OCO2 (stereo not given) | 6.86
24 | CCc1noc(C2CCCCN2C(=O)c2ccn(C3CCCC3)n2)n1 (stereo not given) | 11.8
25 | CC(c1cc(F)ccc1F)N(C)CCS(=O)(=O)CCC(N)=O (stereo not given) | -47
26 | NS(=O)(=O)CC1CCN(c2ncccc2C(F)(F)F)CC1 | -3.16
27 | c1ccc(-c2cc(CNCCN3CCCC3)c3nnnn3c2)cc1 | -17.4
28 | CO[C@H]1CN(C(=O)OC(C)(C)C)CC1NCc1ccn(C)c1 (stereo not given in full) | -45.9
29 | CC(C)CCN1CCc2[nH]nc(C(=O)N3CC=CC3)c2C1 | -121
30 | O=C(O)[C@@H]1CN(C(=O)CN2CCCCCC2)C[C@H]1c1ccccc1 | 4.97
31 | CC1CN(C)CCN1C(=O)c1ccn(-c2ccccc2Cl)n1 (stereo not given) | -6.33
32 | CC(C(=O)N1CCCCCC1)N1CCN(Cc2nccn2C)CC1 (stereo not given) | -5.28
33 | CCN(CC)S(=O)(=O)NC1CCCc2nc(-c3ccccc3)ncc21 (stereo not given) | 17.2
34 | CC1CN(Cc2noc(C3CC3)n2)CCN1Cc1noc(C2CC2)n1 (stereo not given) | -5.5
35 | C[C@]1(O)CCN(Cc2nccs2)C[C@@H]1Oc1cccc(F)c1 | -0.779
36 | CC(C)(C)C(=O)N1CCCC1(C(=O)N1CCCC1)c1cnccn1 (stereo not given) | 4.84
37 | CCC(=O)Nc1ccc2c(c1)C1(CCOCC1)CN2CCF | -87.4
38 | O=C(NCCn1ccnc1C1CCOC1)c1cccnc1 (stereo not given) | -0.757
39 | Cc1nnc(N2C[C@H](OCC3CCCC3)[C@H]3OCCC[C@H]32)s1 | 5.16
40 | Cc1ccc(NC(=O)CNc2cccc(C(N)=O)c2C)c(C)c1 | 17.6
41 | CNS(=O)(=O)c1ccc(C(=O)NCCc2ccccn2)cc1 | -3.81
42 | Cn1c(N)nnc1SCc1cc(Br)ccc1Cl | -21.7
43 | Cc1cccc(-n2cc(C(=O)N3CCCC(n4ccnc4)C3)nn2)c1 (stereo not given) | 5.39
44 | CN(Cc1ccco1)[C@@H]1CN(Cc2ccncc2)C[C@@H]2CCCO[C@@H]21 | 0.361

Row | Structure (SMILES) | cytotoxicity at 10 µM [%]
45 | Cc1cnc2[nH]c(C(F)(F)F)c(CN3CCOCC3)c2c1 | 11.7
46 | Cc1ccc(NC(=O)NC(C)Cn2cccn2)cc1 (stereo not given) | -0.577
47 | Cc1ccc(CN2CCCC3(CCCN3S(C)(=O)=O)C2)s1 (stereo not given) | -97.9
48 | CN(C)Cc1cn(-c2ccccc2C(=O)NCCC2CCCN2C)cn1 (stereo not given) | 4.08
49 | Cc1cc(C)cc(-n2ncc3c2CCCC3N)c1 (stereo not given) | 7.63
50 | CC1(C)CC1(C(=O)N1CC(c2cccnc2)C1)c1ccccc1F (stereo not given) | -10.7
51 | CCOCc1cnc2n1CCN(C(=O)Cc1ccccn1)C2C (stereo not given) | 8.04
52 | c1cnn(CCNCc2ccc(N3CCCCC3)cc2)c1 | -10.1
53 | Cn1cc(CN2CC[C@@H]3[C@@H](CCC(=O)N3CC3CCNCC3)C2)cn1 | 1.73
54 | Cc1ncncc1-c1ccnc(N)n1 | -7.22
55 | Cc1nnc(NCCc2coc(-c3ccccc3)n2)c(C#N)c1C | -14.3
56 | CCOC(C)C(=O)NCCNS(C)(=O)=O (stereo not given) | -5.29
57 | Cc1ccc(CNCc2nccn2C)c(OC(C)(C)C)c1 | -2.58
58 | O=C(Cc1ccccn1)N1CCC2(CC1)CN(c1ccccn1)CCO2 | 8.85
59 | O=C(CCc1ccsc1)N1CCCCC1Cn1cccn1 (stereo not given) | -5.78
60 | CCN1CCN(c2ccccc2NC(=O)N(C)C2CCSC2)CC1 (stereo not given) | -56.7
61 | COc1cccc(COCC(=O)NC(C(N)=O)c2ccccc2)c1 (stereo not given) | -3.73
62 | COc1ccc(OC)c(CNC(=O)N2CCC(n3cncn3)CC2)c1 | 2.46
63 | CN(Cc1ccccc1)CC1(O)CCCN(Cc2ccc(F)cc2)C1=O (stereo not given) | -14.6
64 | CC(C)Oc1ncccc1CNC(=O)N1CCC1 | -7.6
65 | O=C([C@H]1COC[C@H]2CN(Cc3ccco3)C[C@H]21)N1CCCO1 | -8.79
66 | O=C(Cn1nc(-c2ccc(F)cc2)oc1=O)Nc1ccccc1 | 0.967

Row | Structure (SMILES) | cytotoxicity at 10 µM [%]
67 | CC(C)(N)C(=O)N1CCCC1c1cncc(Oc2ccc(F)cc2)n1 (stereo not given) | 1.11
68 | CCNC(=O)C1CCCN(Cn2nc(C(C)(C)C)ccc2=O)C1 (stereo not given) | 10.1
69 | CCOCC1CCCN(C(=O)NCc2cn3c(C)cccc3n2)C1 (stereo not given) | 12.8
70 | Fc1ccc(OCCCNC2=NCCCN2)cc1 | -7.91
71 | c1ccc(CN2CCC3(CC2)Nc2ccccc2CO3)cc1 | -0.719
72 | CN(Cc1ccsc1)C(=O)CN1CCCC1Cn1cccn1 (stereo not given) | -3.78
73 | CCSC1(CNc2ncc(Br)cn2)CCOCC1 | -2.72
74 | Cc1ccc(-c2snnc2C(=O)NCCCO)cc1 | 6.67
75 | O=C1O[C@@H]2CN(Cc3cc4ccccc4o3)C[C@@H]2N1Cc1ccccn1 | 5.16
76 | O=C(NC1CCN(c2nccs2)CC1)c1cccs1 | 4.17
77 | Cc1noc(C)c1C(=O)N1CCOC2(COCCN(C(C)C)C2)C1 (stereo not given) | 2.71
78 | CN(Cc1ccco1)[C@@H]1CN(C(=O)C2CCOCC2)C[C@@H]2CCCO[C@@H]21 | 3.48
79 | O=C1CC(c2ccncc2)C2(CCN(C(=O)c3cccc(F)c3)CC2)N1 (stereo not given) | -74.4
80 | CC(=O)Nc1nc(CN2CCOC(Cn3cccn3)C2)cs1 (stereo not given) | -5.69
81 | CC(C)N1CC(NC(=O)c2ccc(Cl)s2)CC1=O (stereo not given) | -8.51
82 | Cc1nc(CNC(=O)NC2CCCN(c3ncccn3)C2)cs1 (stereo not given) | -140
83 | CS(=O)(=O)NCCN1CCSCC1c1ccc(Cl)cc1 (stereo not given) | -3.7
84 | CN1CCC2(CCN(S(=O)(=O)c3ccc(-c4cnco4)s3)CC2)C1 | -0.0395
85 | Cc1cc(C(=O)N2CCN(Cc3ccco3)C(CCO)C2)cc(=O)[nH]1 (stereo not given) | -1.5
86 | Cc1ccccc1CN(CCN(C)C)Cc1ccc(C(=O)O)cc1 | -1.6
87 | COc1cccc(CNCc2ccnc(N3CCOCC3)c2)c1OC | 7.26
88 | Clc1ccccc1Cn1cc(CNC2CCc3ncnn3C2)cn1 (stereo not given) | 1.91

Row | Structure (SMILES) | cytotoxicity at 10 µM [%]
89 | CN(CCO)Cc1nnc(C2CCN(C(=O)CN3CCCC3)CC2)n1C | 2.1
90 | CCn1ncc(-c2cc(C(F)(F)F)nc(N3CCC(N)CC3)n2)c1C | -6
91 | COc1ccc(-c2cnc(N(C)C)nc2C2CN(C(C)=O)CCO2)cc1 (stereo not given) | -31.9
92 | CN(C)C(=O)c1cnc2n1CCN(Cc1ccc3c(c1)OCO3)C2 | -69
93 | CCN(CC)Cc1ccc(C(=O)N2CCCC2Cn2cccn2)o1 (stereo not given) | -10.5
94 | Cn1cc(S(=O)(=O)Nc2c(F)cccc2N2CCCC2)cn1 | -4.24
95 | NC(=O)c1cnc(NC(=O)CCc2ccco2)c(Cl)c1 | 3.42
96 | O=C(CCN1CCCC1c1cccc2c1OCCO2)N1CCOCC1 (stereo not given) | 25.6
97 | Cc1nn(CCC(=O)N2CCCC(OCc3cccnc3)C2)c(C)c1C (stereo not given) | -5.47
98 | COC(=O)C(CO)NC(=O)c1cn(Cc2ccccc2F)nn1 (stereo not given) | -1.14
99 | COc1ccc2c(c1)C(NCCc1ncc(C)s1)CCCO2 (stereo not given) | -3.86
100 | CC(=O)N1CCN(C[C@H]2CC[C@@H](Cc3ccc4ncccc4c3)O2)CC1 | -9.14
101 | CN(C)S(=O)(=O)N1CC[C@]2(C[C@@H](OCc3ccccn3)CO2)C1 | 10.1
102 | OC[C@H]1CCCN1c1nccc(-c2c[nH]nc2C2CCCCC2)n1 | -2.5
103 | CC(C)CCN1CCc2nc(N3CCOCC3)nc(NC(C)C)c2C1 | -113
104 | COc1ccccc1CN1CC[C@H]2C[C@@H](C(=O)N3CCCC3)O[C@H]2C1 | 7.28
105 | CCc1ccc(C(=O)Nc2ccc(CC3CC(=O)NC3=O)cc2)s1 (stereo not given) | -0.95
106 | CCCN(CC(=O)OC)C(=O)c1sc(C)nc1C | -2.42
107 | COc1cc(C#N)ccc1OCCN1CCC(n2ccnc2)CC1 | 2.75
108 | NC(=O)c1cc(-n2cc(-c3cccc(C(=O)O)c3)cn2)cs1 | -0.387
109 | Nc1nc2c(c(NC(Cn3cccn3)c3ccccc3)n1)CCNCC2 (stereo not given) | -12.3
110 | CC(NC(=O)N1CCC2(C1)OCCO2)c1ccc(F)cc1Cl (stereo not given) | -5.16
